Assays:
[1] = target: T1, Endothelin receptor type B (Homo sapiens, UniProt P24530); test: Binding affinity towards human Endothelin B receptor (hET -B)
T1 sequence (P24530 whole entry): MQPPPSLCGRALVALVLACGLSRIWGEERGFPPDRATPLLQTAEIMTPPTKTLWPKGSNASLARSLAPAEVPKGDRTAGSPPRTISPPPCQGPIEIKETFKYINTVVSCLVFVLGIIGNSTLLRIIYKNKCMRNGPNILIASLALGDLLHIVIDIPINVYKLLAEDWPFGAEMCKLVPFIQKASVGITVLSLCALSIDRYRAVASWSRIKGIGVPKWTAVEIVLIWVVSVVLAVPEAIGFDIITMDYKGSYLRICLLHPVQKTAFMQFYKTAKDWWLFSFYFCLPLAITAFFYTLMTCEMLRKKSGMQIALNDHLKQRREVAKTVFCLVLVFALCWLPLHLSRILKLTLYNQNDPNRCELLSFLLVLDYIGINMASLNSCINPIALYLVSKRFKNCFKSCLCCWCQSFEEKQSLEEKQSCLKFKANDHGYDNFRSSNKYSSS

[2] = target: Endothelin receptor, ET-A/ET-B (Homo sapiens) (UniProt P24530+P25101); test: Ratio of binding affinity towards hETA to hETB; assay type: protein assay
Summary of the method: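 Ratio of IC50 values from two CHO membrane binding assays. Both run 3 h at 25 °C over 11 concentrations, 10^-10 to 10^-5 M, in duplicate, with at least 2 determinations each.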

[3] = target: T2, Endothelin-1 receptor (Homo sapiens, UniProt P25101); test: Binding affinity towards human Endothelin A receptor (hET -A)
T2 sequence (P25101 whole entry): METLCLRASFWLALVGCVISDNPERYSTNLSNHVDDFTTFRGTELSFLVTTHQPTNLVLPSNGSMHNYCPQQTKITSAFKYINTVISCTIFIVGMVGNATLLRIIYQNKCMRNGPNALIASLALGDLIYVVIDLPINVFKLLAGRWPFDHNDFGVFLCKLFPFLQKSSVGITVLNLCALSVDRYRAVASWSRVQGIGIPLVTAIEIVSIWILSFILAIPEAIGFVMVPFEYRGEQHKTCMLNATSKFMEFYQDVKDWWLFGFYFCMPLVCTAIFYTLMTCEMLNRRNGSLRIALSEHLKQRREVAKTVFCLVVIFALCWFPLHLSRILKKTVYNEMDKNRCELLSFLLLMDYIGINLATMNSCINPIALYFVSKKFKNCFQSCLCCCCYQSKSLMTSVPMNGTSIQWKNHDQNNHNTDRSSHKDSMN

[4] = Compound was evaluated for area under curve when administered through oral route in rat; details: in vivo
[5] = Compound was evaluated for the biological half-life when administered through intravenous route; assay type: ADME, organism-based; details: in vivo
[6] = Oral bioavailability in rat; details: in vivo
[7] = test system: Rattus norvegicus; test: Oral bioavailability in rat
[8] = Oral bioavailability in rat; details: in vivo; remark: listed apart in the source
[9] = species: Rattus norvegicus; test: Clearance role of ET-B evaluated in terms of increase in circulating levels of ET-1 in rats; assay type: functional
[10] = species: Rattus norvegicus; test: Clearance role of ET-B evaluated in terms of increase in mean arterial pressure (MAP) in rats; assay type: functional, Artery
[11] = test system: CHO; test: Antagonistic activity was measured by ET receptor mediated hydrolysis of inositol phosphates; assay type: functional, cell-based; details: Cricetulus griseus
Summary of the method: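 Inositol phosphate hydrolysis in human ETB-transfected CHO cells. Confluent cells labeled with 5 μCi/well [3H]myoinositol, then held 60 min at 37 °C in HEPES saline buffer with protease inhibitors and 10 mM LiCl. Compounds added, then 1 nM ET-1 challenge for 30 min at 37 °C. Total inositol phosphates measured; agonist activity assessed in the same run.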

[12] = Compound was evaluated for area under curve when administered through oral route to rat; details: in vivo

Compound	IC50 [1]	Ratio [2]	IC50 [3]	other results
COc1ccc([C@H]2[C@H](C(=O)O)[C@@H](c3ccc4c(c3)OCO4)CN2CC(=O)Nc2c(OC)cccc2OC)cc1	57 nM	0.3	16 nM	
COc1ccc([C@H]2[C@H](C(=O)O)[C@@H](c3ccc4c(c3)OCO4)CN2CC(=O)Nc2ccc(C)cc2C)cc1	74 nM	0.3	25 nM	
COc1ccc([C@H]2[C@H](C(=O)O)[C@@H](c3ccc4c(c3)OCO4)CN2CC(=O)Nc2c(Br)cccc2Br)cc1	10 nM	6	61 nM	
CCc1cc(C(=O)O)cc(CC)c1NC(=O)CN1C[C@H](c2ccc3c(c2)OCO3)[C@@H](C(=O)O)[C@@H]1c1ccc(OC)cc1	44 nM	19	840 nM	
CCc1cc(F)cc(CC)c1NC(=O)CN1C[C@H](c2ccc3c(c2)OCO3)[C@@H](C(=O)O)[C@@H]1c1ccc(OC)cc1	0.8 nM	24	22 nM	
COc1ccc([C@H]2[C@H](C(=O)O)[C@@H](c3ccc4c(c3)OCO4)CN2CC(=O)Nc2cc(C)cc(C)c2)cc1	2700 nM	0.06	160 nM	
COc1ccc([C@H]2[C@H](C(=O)O)[C@@H](c3ccc4c(c3)OCO4)CN2CC(=O)Nc2cccc(C)c2C)cc1	81 nM	0.2	16 nM	
COc1ccc([C@H]2[C@H](C(=O)O)[C@@H](c3ccc4c(c3)OCO4)CN2CC(=O)Nc2c(C)cccc2C(C)C)cc1	20 nM	5	100 nM	
CCc1cccc(C)c1NC(=O)CN1C[C@H](c2ccc3c(c2)OCO3)[C@@H](C(=O)O)[C@@H]1c1ccc(OC)cc1	4 nM	4	15 nM	
CCc1cc(CC)c(NC(=O)CN2C[C@H](c3ccc4c(c3)OCO4)[C@@H](C(=O)O)[C@@H]2c2ccc(OC)cc2)c(CC)c1	1.5 nM	7	10 nM	
COc1ccc([C@H]2[C@H](C(=O)O)[C@@H](c3ccc4c(c3)OCO4)CN2CC(=O)Nc2c(C)cccc2C)cc1	16 nM	2	33 nM	
COc1ccc([C@H]2[C@H](C(=O)O)[C@@H](c3ccc4c(c3)OCO4)CN2CC(=O)Nc2ccc(C)c(C)c2)cc1	830 nM	0.06	50 nM	
COc1ccc([C@H]2[C@H](C(=O)O)[C@@H](c3ccc4c(c3)OCO4)CN2CC(=O)Nc2cc(C)ccc2C)cc1	82 nM	0.4	33 nM	
COc1ccc([C@H]2[C@H](C(=O)O)[C@@H](c3ccc4c(c3)OCO4)CN2CC(=O)Nc2c(C(C)C)cccc2C(C)C)cc1	26 nM	35	920 nM	
CCc1cccc(OC)c1NC(=O)CN1C[C@H](c2ccc3c(c2)OCO3)[C@@H](C(=O)O)[C@@H]1c1ccc(OC)cc1	5.8 nM	34	200 nM	
CCc1cccc(CC)c1N(C)C(=O)CN1C[C@H](c2ccc3c(c2)OCO3)[C@@H](C(=O)O)[C@@H]1c1ccc(OC)cc1	600 nM	0.3	190 nM	

Continued, in another order:

IC50 [1]	Ratio [2]	IC50 [3]	Compound	other results
3.8 nM	3000	11000 nM	CCc1cccc(CC)c1NC(=O)CN1C[C@H](c2ccc3c(c2)OCO3)[C@@H](C(=O)O)[C@@H]1c1ccc(CCOC)cc1	
	4000		CCc1cccc(CC)c1NC(=O)CN1C[C@H](c2ccc3c(c2)OCO3)[C@@H](C(=O)O)[C@@H]1c1ccc(OCCOC)cc1 (stereo in doubt; 34) [listing 1 of 2 here]	
1.1 nM		4200 nM	CCc1cccc(CC)c1NC(=O)CN1C[C@H](c2ccc3c(c2)OCO3)[C@@H](C(=O)O)[C@@H]1c1ccc(OCCOC)cc1 (stereo in doubt; 34) [listing 2 of 2 here]	
	280		CCOc1ccc([C@H]2[C@H](C(=O)O)[C@@H](c3ccc4c(c3)OCO4)CN2CC(=O)Nc2c(CC)cccc2CC)cc1 (stereo in doubt; 37) [listing 1 of 2 here]	
	32		CCc1cccc(CC)c1NC(=O)CN1C[C@H](c2ccc3c(c2)OCO3)[C@@H](C(=O)O)[C@@H]1c1ccc(OC)cc1 (stereo in doubt; 19) [listing 1 of 2 here]	
	1300		CCCOc1ccc([C@H]2[C@H](C(=O)O)[C@@H](c3ccc4c(c3)OCO4)CN2CC(=O)Nc2c(CC)cccc2CC)cc1 (stereo in doubt; 38)	
460 nM	0.03	12 nM	CCCc1cccc(CCC)c1NC(=O)CN1C[C@H](c2ccc3c(c2)OCO3)[C@@H](C(=O)O)[C@@H]1c1ccc(OC)cc1	
	250		CCOc1ccc([C@H]2[C@H](C(=O)O)[C@@H](c3ccc4c(c3)OCO4)CN2CC(=O)Nc2c(CC)cccc2CC)cc1 (stereo in doubt; 31) [listing 1 of 2 here]	
3.6 nM		910 nM	CCOc1ccc([C@H]2[C@H](C(=O)O)[C@@H](c3ccc4c(c3)OCO4)CN2CC(=O)Nc2c(CC)cccc2CC)cc1 (stereo in doubt; 31) [listing 2 of 2 here]	
0.27 nM		89 nM	CCc1cccc(CC)c1NC(=O)CN1C[C@H](c2ccc3c(c2)OCO3)[C@@H](C(=O)O)[C@@H]1c1ccc(OC)cc1 (stereo in doubt; 36) [listing 1 of 2 here]	AUC [4]: 3900 ng·h/mL; half-life [5]: 6.4 h; bioavailability [6]: 49%
	820		CCCOc1ccc([C@H]2[C@H](C(=O)O)[C@@H](c3ccc4c(c3)OCO4)CN2CC(=O)Nc2c(CC)cccc2CC)cc1 (stereo in doubt; 32)	
6.9 nM	220	1500 nM	CCc1cccc(CC)c1NC(=O)CN1C[C@H](c2ccc3c(c2)OCO3)[C@@H](C(=O)O)[C@@H]1c1ccc(OC(C)C)cc1	
	330		CCc1cccc(CC)c1NC(=O)CN1C[C@H](c2ccc3c(c2)OCO3)[C@@H](C(=O)O)[C@@H]1c1ccc(OC)cc1 (stereo in doubt; 36) [listing 2 of 2 here]	
82 nM	0.2	15 nM	CCCc1cccc(CC)c1NC(=O)CN1C[C@H](c2ccc3c(c2)OCO3)[C@@H](C(=O)O)[C@@H]1c1ccc(OC)cc1	
	4400		CCc1cccc(CC)c1NC(=O)CN1C[C@H](c2ccc3c(c2)OCO3)[C@@H](C(=O)O)[C@@H]1c1ccc(OCCOC)cc1 (stereo in doubt; 39) [listing 1 of 2 here]	bioavailability [7]: 9%
1.4 nM		45 nM	CCc1cccc(CC)c1NC(=O)CN1C[C@H](c2ccc3c(c2)OCO3)[C@@H](C(=O)O)[C@@H]1c1ccc(OC)cc1 (stereo in doubt; 19) [listing 2 of 2 here]	
6.4 nM		8200 nM	CCCOc1ccc([C@H]2[C@H](C(=O)O)[C@@H](c3ccc4c(c3)OCO4)CN2CC(=O)Nc2c(CC)cccc2CC)cc1 (stereo in doubt; 38) [A-192621]	bioavailability [8]: 35%; ET-1 level [9]: 19 pg/mL; MAP [10]: 150 mmHg; IC50 [11]: 0.65 nM; AUC [12]: 2500 ng·h/mL; half-life [5]: 5 h
1.2 nM		340 nM	CCOc1ccc([C@H]2[C@H](C(=O)O)[C@@H](c3ccc4c(c3)OCO4)CN2CC(=O)Nc2c(CC)cccc2CC)cc1 (stereo in doubt; 37) [listing 2 of 2 here]	IC50 [11]: 7.9 nM; AUC [12]: 3400 ng·h/mL; half-life [5]: 3.1 h; bioavailability [6]: 37%
12 nM		9900 nM	CCCOc1ccc([C@H]2[C@H](C(=O)O)[C@@H](c3ccc4c(c3)OCO4)CN2CC(=O)Nc2c(CC)cccc2CC)cc1 (stereo in doubt; 32) [A-192621]	
0.85 nM		3700 nM	CCc1cccc(CC)c1NC(=O)CN1C[C@H](c2ccc3c(c2)OCO3)[C@@H](C(=O)O)[C@@H]1c1ccc(OCCOC)cc1 (stereo in doubt; 39) [listing 2 of 2 here]	AUC [12]: 650 ng·h/mL; half-life [5]: 2.6 h
